ChEMBL document CHEMBL3232911, “Imidazolylchromanones containing non-benzylic oxime ethers: synthesis and molecular modeling study of new azole antifungals selective against Cryptococcus gattii” (2014)

Experiments:
Candida albicans = assay: Antifungal activity against Candida albicans assessed as total growth inhibition by micro-broth dilution method; assay type: functional
Method in brief: (§1)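 Broth microdilution following CLSI methods for yeasts and filamentous fungi. Compounds dissolved in DMSO, serially diluted in growth medium, inoculum added, incubation at 35 °C. MIC taken as the lowest concentration giving total inhibition of fungal growth. Testing done in triplicate.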

[1] = system: Cryptococcus gattii species complex; assay: Antifungal activity against Cryptococcus gattii assessed as total growth inhibition by micro-broth dilution method; assay type: functional, Cryptococcus bacillisporus; method in brief: as §1
Aspergillus fumigatus = assay: Antifungal activity against Aspergillus fumigatus assessed as total growth inhibition by micro-broth dilution method; assay type: functional; method in brief: as §1
Exophiala dermatitidis = assay: Antifungal activity against Exophiala dermatitidis assessed as total growth inhibition by micro-broth dilution method; assay type: functional; method in brief: as §1

SMILES | MIC (Candida albicans) | MIC [1] | MIC (Aspergillus fumigatus) | MIC (Exophiala dermatitidis)
O/N=C1\c2ccccc2OCC1n1ccnc1 (stereo unspecified) | > 64 µg/mL | > 64 µg/mL | > 64 µg/mL | > 128 µg/mL
O=[N+]([O-])O.c1ccc(OCCO/N=C2\c3ccccc3OCC2n2ccnc2)cc1 (racemic) | > 64 µg/mL | 2 µg/mL | 32 µg/mL | 128 µg/mL
Clc1ccc(OCCO/N=C2\c3ccccc3OCC2n2ccnc2)cc1.O=[N+]([O-])O (racemic) | > 64 µg/mL | 4 µg/mL | 64 µg/mL | 64 µg/mL
Clc1cccc(OCCO/N=C2\c3ccccc3OCC2n2ccnc2)c1.O=[N+]([O-])O (racemic) | > 64 µg/mL | 0.5 µg/mL | 32 µg/mL | 64 µg/mL
Fc1ccc(OCCO/N=C2\c3ccccc3OCC2n2ccnc2)cc1.O=[N+]([O-])O (racemic) | > 64 µg/mL | 4 µg/mL | 64 µg/mL | 128 µg/mL
Fc1cccc(OCCO/N=C2\c3ccccc3OCC2n2ccnc2)c1.O=[N+]([O-])O (racemic) | > 64 µg/mL | 2 µg/mL | 64 µg/mL | 64 µg/mL
Clc1ccc(OCCO/N=C2\c3ccccc3OCC2n2ccnc2)c(Cl)c1.O=[N+]([O-])O (racemic) | > 64 µg/mL | 2 µg/mL | 64 µg/mL | 128 µg/mL
OC(Cn1cncn1)(Cn1cncn1)c1ccc(F)cc1F [FLUCONAZOLE] | 2 µg/mL | > 64 µg/mL | > 64 µg/mL | > 64 µg/mL
CCC(C)n1ncn(-c2ccc(N3CCN(c4ccc(OCC5COC(Cn6cncn6)(c6ccc(Cl)cc6Cl)O5)cc4)CC3)cc2)c1=O (stereo unspecified) [ITRACONAZOLE] | 0.25 µg/mL | 0.5 µg/mL | 4 µg/mL | 0.5 µg/mL
